Results on 8 compounds are retold here after ChEMBL document CHEMBL1142654, “Partition-variant desferrithiocin analogues: organ targeting and increased iron clearance” (J Med Chem, 2005).

In one data set the test system is Monkey. Briefly: Percentage of iron clearing efficiency was measured in monkey after administration at 150 umol/kg (n=4). It is filed as functional. A digest of the protocol: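 Cebus apella monkeys iron-overloaded with iv iron dextran to about 500 mg Fe/kg, at least 60 days before use. Single po dose of 150 µmol/kg as solution or suspension in 40% Cremophor RH-40/water. Stool and urine collected every 24 h, from 4 days before dosing to 5 days after. Iron measured by flame atomic absorption. ICE = (2-day post-dose iron minus mean 4-day baseline) / theoretical excretion × 100. Mean ± SEM.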

Data set [1] in a line: Lipophilicity (Log Papp) was measured at pH 7.4; Activity expressed as the log of the fraction in the octanol layer. It is filed as physicochemical. The note with it: octanol/aqueous phase. A digest of the protocol:
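Shake-flask octanol/water distribution at pH 7.4 in 50 mM TRIS buffer, uncorrected for partial ionization. Quadruplicate samples shaken with 1-octanol overnight, layers left to settle 1-2 h before separation. Room temperature (22-24 °C), UV spectrometric read-out, value given as log of fraction in octanol layer.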

In the case of `COc1cccc(C2=N[C@@H](C(=O)O)CS2)c1O`, in the data set with Monkey, the Activity is 15.5%. Further, the log fraction in octanol layer in data set [1] is -1.52.
For `O=C(O)[C@H]1CSC(c2cccc(O)c2O)=N1` the same measures were 5.8% and -1.67.
The like results for `O=C(O)[C@H]1CSC(c2ccc(O)cc2O)=N1` were, in that order, 4.2% and -1.33.
For `C[C@]1(C(=O)O)CSC(c2cccc(O)c2O)=N1` the same measures were 23.1% and -1.17.
`COc1ccc(C2=N[C@@H](C(=O)O)CS2)c(O)c1` showed an Activity in the data set with Monkey of 16.2%. Further, the log fraction in octanol layer in data set [1] is -0.89.
The compound `COc1ccc(C2=N[C@@](C)(C(=O)O)CS2)c(O)c1` had an Activity with Monkey of 24.4%. The same compound showed a log fraction in octanol layer in data set [1] of -0.7.
The like results for `COc1cccc(C2=N[C@@](C)(C(=O)O)CS2)c1O` were, in that order, 22.5% and -1.12.
The like results for `C[C@]1(C(=O)O)CSC(c2ccc(O)cc2O)=N1` [DEFERITRIN] were, in that order, 13.4% and -1.05.
